Data on eight compounds can be found in ChEMBL document CHEMBL3352386, “Development of chiral praziquantel analogues as potential drug candidates with activity to juvenile Schistosoma japonicum” (2014).

By inhibition is commonly meant the share of the control response that was lost under treatment. The inhibition in vivo is the share of the control response that was lost under treatment.

Test [1] has as its system Schistosoma japonicum. Briefly: Antischistosomal activity against adult Schistosoma japonicum assessed as vitality reduction at 50 uM after 72 hrs (reference value: 0%). It counts as functional.
In test [2] the test system is Schistosoma japonicum. Briefly: Antischistosomal activity against adult Schistosoma japonicum assessed as vitality reduction at 100 uM after 72 hrs (reference value: 0%). It counts as functional.
For test [3], the system named is Schistosoma japonicum. Briefly: Antischistosomal activity against juvenile Schistosoma japonicum assessed as worm survival at 50 uM after 24 hrs (reference value: 100%). It counts as functional. The essentials: (§1)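 Nine juvenile S. japonicum worms recovered 17 days post-infection from female ICR Kunming mice, in duplicate dishes of bicarbonate-buffered DMEM with 20% newborn calf serum plus penicillin, streptomycin and amphotericin B. Compound diluted from DMSO stock. Held at 37 °C, 5% CO2, with daily stereomicroscope scoring. Survival% = surviving/total worms × 100.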

Test [4] relates to Schistosoma japonicum. Briefly: Antischistosomal activity against juvenile Schistosoma japonicum assessed as vitality reduction at 50 uM after 24 hrs (reference value: 0%). Format: functional.
The subject of test [5] is Schistosoma japonicum. The experiment in a line: Antischistosomal activity against juvenile Schistosoma japonicum assessed as worm survival at 50 uM after 48 hrs (reference value: 100%). Format: functional. The essentials:
as §1

Test [6] relates to Schistosoma japonicum. The experiment in a line: Antischistosomal activity against juvenile Schistosoma japonicum assessed as vitality reduction at 50 uM after 48 hrs (reference value: 0%). It counts as functional.
Test [7] concerns Schistosoma japonicum. Briefly: Antischistosomal activity against juvenile Schistosoma japonicum assessed as worm survival at 50 uM after 72 hrs (reference value: 100%). Format: functional. A digest of the protocol: as §1
In test [8] the test system is Schistosoma japonicum. Briefly: Antischistosomal activity against juvenile Schistosoma japonicum assessed as vitality reduction at 50 uM after 72 hrs (reference value: 0%). Format: functional.
Test [9] concerns Schistosoma japonicum. Briefly: Antischistosomal activity against adult Schistosoma japonicum assessed as vitality reduction at 50 uM after 24 hrs (reference value: 0%). Format: functional.
Test [10] has as its system Schistosoma japonicum. The experiment in a line: Antischistosomal activity against adult Schistosoma japonicum assessed as worm survival at 100 uM after 24 hrs (reference value: 100%). Format: functional. A digest of the protocol:
(§2)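 Five adult male S. japonicum worms recovered 6 weeks post-infection from female ICR Kunming mice, in duplicate dishes of bicarbonate-buffered DMEM with 20% newborn calf serum, penicillin, streptomycin and amphotericin B. Compound diluted from DMSO stock; DMSO control. Kept at 37 °C, 5% CO2, observed daily by stereomicroscope. Survival% = surviving/total worms × 100.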

Test [11] relates to Schistosoma japonicum. The experiment in a line: Antischistosomal activity against adult Schistosoma japonicum assessed as worm survival at 50 uM after 24 hrs (reference value: 100%). Format: functional. The essentials:
as §2

Test [12] concerns Schistosoma japonicum. Briefly: Antischistosomal activity against adult Schistosoma japonicum assessed as vitality reduction at 100 uM after 24 hrs (reference value: 0%). It counts as functional.
The subject of test [13] is Schistosoma japonicum. The experiment in a line: Antischistosomal activity against adult Schistosoma japonicum assessed as worm survival at 50 uM after 48 hrs (reference value: 100%). Format: functional. The essentials: as §2
Test [14] deals with Schistosoma japonicum. Briefly: Antischistosomal activity against adult Schistosoma japonicum assessed as worm survival at 100 uM after 48 hrs (reference value: 100%). It counts as functional. A digest of the protocol: as §2
Test [15] relates to Schistosoma japonicum. The experiment in a line: Antischistosomal activity against adult Schistosoma japonicum assessed as vitality reduction at 50 uM after 48 hrs (reference value: 0%). It counts as functional.
For test [16], the system named is Schistosoma japonicum. The experiment in a line: Antischistosomal activity against adult Schistosoma japonicum assessed as vitality reduction at 100 uM after 48 hrs (reference value: 0%). Format: functional.
Test [17] concerns Schistosoma japonicum. The experiment in a line: Antischistosomal activity against adult Schistosoma japonicum assessed as worm survival at 50 uM after 72 hrs (reference value: 100%). Format: functional. A digest of the protocol:
as §2

In test [18] the test system is Schistosoma japonicum. The experiment in a line: Antischistosomal activity against adult Schistosoma japonicum assessed as worm survival at 100 uM after 72 hrs (reference value: 100%). Format: functional. The essentials:
as §2

Test [19] has as its system Schistosoma japonicum. The experiment in a line: Antischistosomal activity against juvenile Schistosoma japonicum infected in ICR Kunming mouse assessed as worm reduction at 200 mg/kg, po for 5 days beginning on day 14 after infection (reference value: 0%).
In test [20] the test system is Schistosoma japonicum. The experiment in a line: Antischistosomal activity against adult Schistosoma japonicum assessed as worm survival at 80 uM after 72 hrs (reference value: 100%). It counts as functional. The essentials:
as §2

Test [21] has as its system Schistosoma japonicum. The experiment in a line: Antischistosomal activity against adult Schistosoma japonicum assessed as vitality reduction at 80 uM after 72 hrs (reference value: 0%). It counts as functional.
In test [22] the test system is Schistosoma japonicum. Briefly: Antischistosomal activity against adult Schistosoma japonicum assessed as worm survival at 80 uM after 24 hrs (reference value: 100%). It counts as functional. The essentials: as §2
Test [23] has as its system Schistosoma japonicum. Briefly: Antischistosomal activity against adult Schistosoma japonicum assessed as vitality reduction at 80 uM after 24 hrs (reference value: 0%). Format: functional.
Test [24] relates to Schistosoma japonicum. Briefly: Antischistosomal activity against adult Schistosoma japonicum assessed as worm survival at 80 uM after 48 hrs (reference value: 100%). Format: functional. The essentials:
as §2

In test [25] the test system is Schistosoma japonicum. Briefly: Antischistosomal activity against adult Schistosoma japonicum assessed as vitality reduction at 80 uM after 48 hrs (reference value: 0%). It counts as functional.

Regarding `O=C1CCC(C(=O)N2CC(=O)N3CCc4ccccc4[C@H]3C2)C1` (stereo not given in full), the inhibition at 50 µM came to 0% in test [1]; 45.7% in test [4]; 45.7% in test [6]; 53.1% in test [8]; 4.5% in test [9]; 0% in test [15]. Also, the inhibition at 100 µM in test [2] amounted to 15.3%; in test [12], 16%; in [16], 15.5%. The survival at 50 µM in test [3] came out at 100%; in [5] it was 100%; in test [7], 85%; in [11] it was 100%; in [13], 100%; in test [17], 100%. Further, the survival at 100 µM in test [10], in test [14] and in test [18] was 100% throughout. For the same compound, the inhibition in vivo at 200 mg/kg in [19] was 24.6%.
Regarding `O=C1CC(C(=O)N2CC(=O)N3CCc4ccccc4[C@@H]3C2)C1`, the inhibition at 50 µM in test [1] worked out at 15.3%; in test [4], 32.1%; in [6], 37%; in test [8], 38.3%; in [9], 17.8%; in test [15], 15.5%. Moreover, the inhibition at 100 µM in test [2] came to 22.7%; in [12], 24.5%; in test [16], 22%. Moreover, the survival at 50 µM in test [3], in [5], in test [7], in test [11], in test [13] and in test [17] was 100% in each case. Moreover, the survival at 100 µM in [10], in test [14] and in [18] was 100% in each case. The inhibition in vivo at 200 mg/kg in test [19] is 41%.
As for `O=C1CCC(C(=O)N2CC(=O)N3CCc4ccccc4C3C2)CC1` (racemic), the survival at 80 µM in test [20], in [22] and in test [24] was 100% in each case. Also, the inhibition at 50 µM in test [1] was 66.7%; in test [4], 35.8%; in [6], 34.6%; in test [8], 34.6%; in test [9] it was 40%; in test [15] it was 64.5%. The figures for the inhibition at 100 µM in [2], in test [12] and in test [16] were 55.3%, 46.7% and 60%, respectively. Besides, the results for the inhibition at 80 µM in test [21], in [23] and in [25] were 66.7%, 48.9% and 64.5%, respectively. In addition, the survival at 50 µM in [3] amounted to 69.2%; in test [5], 69.2%; in test [7] it was 69.2%; in [11], 100%; in test [13] it was 100%; in test [17] it was 100%. In addition, the survival at 100 µM in test [10], in [14] and in test [18] was 100% each time. Further, the inhibition in vivo at 200 mg/kg in [19] stood at 27.7%.
For the compound `O=C1CC(C(=O)N2CC(=O)N3CCc4ccccc4[C@H]3C2)C1`, the inhibition at 50 µM in test [1] came out at 0%; in test [4], 30.9%; in [6], 30.9%; in [8] it was 34.6%; in test [9], 4.5%; in test [15] it was 0%. Also, the inhibition at 100 µM came out at 8.9% in test [2], 6.7% in [12] and 8.7% in [16]. Moreover, the survival at 50 µM turned out to be 88.3% in test [3]; 88.3% in test [5]; 88.3% in [7]; 100% in test [11]; 100% in test [13]; 100% in test [17]. For the same compound, the survival at 100 µM in test [10], in [14] and in [18] was 100% each time. In addition, the inhibition in vivo at 200 mg/kg in [19] was 19%.
For `O=C1CC(C(=O)N2CC(=O)N3CCc4ccccc4C3C2)C1` (racemic), the inhibition at 50 µM in test [1] turned out to be 0%; in test [4] it was 35.8%; in [6], 35.8%; in test [8], 37%; in [9], 13.3%; in test [15] it was 0%. The inhibition at 100 µM was determined as 10% in test [2], 6.7% in test [12] and 10% in [16]. For the same compound, the survival at 50 µM was 82.5% in [3]; 82.5% in test [5]; 82.5% in test [7]; 100% in [11]; 100% in test [13]; 100% in test [17]. Moreover, the survival at 100 µM in test [10], in test [14] and in test [18] was 100% each time. In addition, the inhibition in vivo at 200 mg/kg in [19] amounted to 7.7%.
`O=C1CCC(C(=O)N2CC(=O)N3CCc4ccccc4[C@H]3C2)CC1`: the inhibition at 50 µM in [1] worked out at 0%; in [4], 29.6%; in test [6], 29.6%; in test [8], 29.6%; in [9], 0%; in [15], 0%. Also, the results for the inhibition at 100 µM in test [2], in test [12] and in test [16] were 15.5%, 8.7% and 15.3%, respectively. For the same compound, the survival at 50 µM in test [3] turned out to be 88.3%; in [5], 88.3%; in test [7], 88.3%; in test [11], 100%; in test [13] it was 100%; in [17], 100%. Also, the survival at 100 µM in test [10], in test [14] and in test [18] was 100% each time. Further, the inhibition in vivo at 200 mg/kg in test [19] was 18%.
As to `O=C(C1CCCCC1)N1CC(=O)N2CCc3ccccc3C2C1` (stereo not given) [PRAZIQUANTEL], in test [19], the inhibition in vivo at 200 mg/kg came out at 19.9%.
Turning to `O=C1CCC(C(=O)N2CC(=O)N3CCc4ccccc4[C@@H]3C2)C1` (stereo not given in full), the inhibition at 50 µM in test [1] is 6.7%; in [4], 38.3%; in test [6], 38.3%; in [8], 50.6%; in test [9] it was 15.5%; in test [15], 0%. For the same compound, the values for the inhibition at 100 µM in test [2], in test [12] and in test [16] were 11.1%, 13.3% and 11.1%, respectively. In addition, the survival at 50 µM came out at 100% in [3]; 100% in [5]; 88.3% in [7]; 100% in [11]; 100% in test [13]; 100% in [17]. The survival at 100 µM in [10], in [14] and in test [18] was 100% throughout. In addition, in [19], the inhibition in vivo at 200 mg/kg came out at 44.1%.
